For data set [1], the system named is Raji. Briefly: Inhibition of TPA-induced EBV-early antigen activation in human Raji cells assessed as early antigen activation at 16 nmol after 48 hrs relative to control. The following applies: human gammaherpesvirus 4. More on the design: scale not given: the % may be the effect or the level left. It is filed as cell-based. Summed up:
(§1)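 Raji cells at 10^6 cells/mL are harvested and induced in RPMI 1640/10% FCS with 4 mM n-butyric acid and 32 pmol TPA (20 ng/mL). Compound is added in DMSO at 32, 16, 3.2 or 0.32 nmol (mol ratio to TPA). After 48 h at 37 °C, EA-positive cells are counted blind (≥500 cells) as % versus TPA-only control ± SD. IC50 is the mol ratio to TPA giving 50% inhibition.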

Data set [2] can be described thus: Cytotoxicity against human Raji cells assessed as cell viability at 32 nmol after 48 hrs by trypan blue staining. The following applies: read-out: Activity. It is filed as cell-based. In outline:
(§2)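 Raji cells grown to 106 cells/mL, pelleted and resuspended in RPMI 1640 with 10% FCS plus 4 mM n-butyric acid and 32 pmol TPA (20 ng/mL in DMSO), with test compound in DMSO (32, 16, 3.2 or 0.32 nmol; 1000–10 mol ratio/TPA). Viability counted after 48 h at 37 °C by hemocytometer with Trypan Blue; at least 60% survival required.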

For data set [3], the system named is Raji. Briefly: Inhibition of TPA-induced EBV-early antigen activation in human Raji cells assessed as early antigen activation at 32 nmol after 48 hrs relative to control. To be noted: human gammaherpesvirus 4. Set-up: scale not given: the % may be the effect or the level left. The format is cell-based. Summed up:
as §1

The nature of data set [4]: Cytotoxicity against human Raji cells assessed as cell viability at 0.32 nmol after 48 hrs by trypan blue staining. To be noted: read-out: Activity. The format is cell-based. In outline: as §2
A short description of data set [5]: Cytotoxicity against human Raji cells assessed as cell viability at 3.2 nmol after 48 hrs by trypan blue staining. It is filed as cell-based. To be noted: read-out: Activity. Summed up: as §2
Data set [6] is described as follows: Inhibition of TPA-induced EBV-early antigen activation in human Raji cells assessed as early antigen activation after 48 hrs relative to control. The format is cell-based, human gammaherpesvirus 4. In outline: as §1
Data set [7] deals with Raji. The experiment in a line: Inhibition of TPA-induced EBV-early antigen activation in human Raji cells assessed as early antigen activation at 0.32 nmol after 48 hrs relative to control. It is filed as cell-based. More on the design: scale not given: the % may be the effect or the level left. The following applies: human gammaherpesvirus 4. Summed up: as §1
Data set [8] has as its system Raji. The experiment in a line: Inhibition of TPA-induced EBV-early antigen activation in human Raji cells assessed as early antigen activation at 3.2 nmol after 48 hrs relative to control. More on the design: scale not given: the % may be the effect or the level left. To be noted: human gammaherpesvirus 4. The format is cell-based. In outline:
as §1

Data set [9] in a line: Cytotoxicity against human Raji cells assessed as cell viability at 16 nmol after 48 hrs by trypan blue staining. The following applies: read-out: Activity. The format is cell-based. In outline:
as §2

Data on nine compounds can be found in ChEMBL document CHEMBL1150675, “Chemical constituents of Calophyllum brasiliense. 2. Structure of three new coumarins and cancer chemopreventive activity of 4-substituted coumarins” (J Nat Prod, 2003).

On to `CCCc1cc(=O)oc2c(C(=O)C(C)CC)c(O)c(CC=C(C)C)c(O)c12` (stereo not given), for which the Activity in [1] stood at 13.7%; in data set [3] it was 0%; in data set [7], 84.2%; in data set [8] it was 50.6%. The viability at 48 h, 32 nmol in [2] stood at 60%. Also, the viability at 48 h, 0.32 nmol in data set [4] was greater than 80%. In addition, the viability at 48 h, 3.2 nmol in data set [5] was greater than 80%. In addition, the IC50 in data set [6] is on record as 170 molar ratio. Also, the viability at 48 h, 16 nmol in data set [9] was greater than 80%.
As to `C/C=C(\C)C(=O)c1c(OC)c2c(c3c(CCC)cc(=O)oc13)OC(C)(C)C=C2`, the Activity worked out at 19.5% in data set [1], 0% in data set [3], 90.8% in data set [7] and 62.5% in [8]. The viability at 48 h, 32 nmol in [2] was 60%. The viability at 48 h, 0.32 nmol in data set [4] is greater than 80%. Moreover, the viability at 48 h, 3.2 nmol in data set [5] is greater than 80%. Moreover, in data set [6], the IC50 stood at 268 molar ratio. In addition, the viability at 48 h, 16 nmol in data set [9] was greater than 80%.
As to `CC1=C(/C=C/C(C)=C/C=C/C(C)=C/C=C/C=C(C)/C=C/C=C(C)/C=C/C2=C(C)CCCC2(C)C)C(C)(C)CCC1` [BETA CAROTENE], the Activity is 9.1% in data set [3] and 100% in data set [7]. The IC50 in [6] is listed as 400 molar ratio.
`CCCc1cc(=O)oc2c(C(=O)c3ccccc3)c(O)c3c(c12)OC(C)(C)C=C3` [BRASIMARIN A]: the Activity in data set [1] worked out at 33.3%; in data set [3], 0%; in data set [7], 93.8%; in data set [8] it was 72.1%. The viability at 48 h, 32 nmol in data set [2] amounted to 70%. For the same compound, the viability at 48 h, 0.32 nmol in data set [4] is greater than 80%. The viability at 48 h, 3.2 nmol in data set [5] was greater than 80%. Further, the IC50 in [6] came out at 349 molar ratio. For the same compound, the viability at 48 h, 16 nmol in data set [9] was greater than 80%.
Regarding `CCC(C)C(=O)c1c(O)c2c(c3c(-c4ccccc4)cc(=O)oc13)OC(C(C)(C)O)C2` (stereo not given) [BRASIMARIN B], the Activity in [1] stood at 32.6%; in [3], 0%; in data set [7], 92.5%; in [8], 71.6%. Moreover, the viability at 48 h, 32 nmol in data set [2] is 70%. For the same compound, in data set [4], the viability at 48 h, 0.32 nmol was greater than 80%. In data set [5], the viability at 48 h, 3.2 nmol is greater than 80%. Further, the IC50 in data set [6] amounted to 342 molar ratio. Moreover, in [9], the viability at 48 h, 16 nmol was greater than 80%.
On to `CC(C)=CCc1c2c(c3oc(=O)cc(-c4ccccc4)c3c1O)C(=O)[C@H](C)[C@@H](C)O2` [BRASIMARIN C], for which the Activity in data set [1] is 33.3%; in data set [3], 0%; in [7], 93.8%; in [8], 70.2%. The viability at 48 h, 32 nmol in data set [2] stood at 70%. For the same compound, the viability at 48 h, 0.32 nmol in data set [4] is greater than 80%. Further, the viability at 48 h, 3.2 nmol in data set [5] was greater than 80%. Moreover, the IC50 in [6] was 348 molar ratio. In addition, the viability at 48 h, 16 nmol in data set [9] is greater than 80%.
As to `CCCc1cc(=O)oc2c3c(c4c(c12)OC(C)(C)C=C4)O[C@H](C)[C@@H](C)[C@@H]3O` [CALANOLIDE A], the Activity came to 27.7% in [1], 0% in data set [3], 92.5% in data set [7] and 66.6% in [8]. Further, in data set [2], the viability at 48 h, 32 nmol came out at 60%. In addition, the viability at 48 h, 0.32 nmol in [4] is greater than 80%. Besides, in data set [5], the viability at 48 h, 3.2 nmol is greater than 80%. In [6], the IC50 is 290 molar ratio. For the same compound, the viability at 48 h, 16 nmol in data set [9] was greater than 80%.
`CCCc1cc(=O)oc2c3c(c4c(c12)OC(C)(C)C=C4)O[C@H](C)[C@H](C)[C@@H]3O` [CALANOLIDE C]: the Activity stood at 35.1% in data set [1], 0% in data set [3], 94.3% in data set [7] and 74% in data set [8]. Also, the viability at 48 h, 32 nmol in data set [2] was 70%. In addition, the viability at 48 h, 0.32 nmol in data set [4] was greater than 80%. In [5], the viability at 48 h, 3.2 nmol was greater than 80%. In data set [6], the IC50 is 351 molar ratio. Also, the viability at 48 h, 16 nmol in data set [9] is greater than 80%.
Turning to `CC1(C)C=Cc2c(O)c(C(=O)c3ccccc3)c3oc(=O)cc(-c4ccccc4)c3c2O1` [CALANONE], the Activity in data set [1] worked out at 32.3%; in data set [3], 0%; in data set [7] it was 93.3%; in data set [8], 73.1%. In data set [2], the viability at 48 h, 32 nmol is 70%. Moreover, in data set [4], the viability at 48 h, 0.32 nmol is greater than 80%. The viability at 48 h, 3.2 nmol in [5] was greater than 80%. The IC50 in data set [6] was 347 molar ratio. Moreover, the viability at 48 h, 16 nmol in data set [9] was greater than 80%.
